# Beta apoptosis: blocks beta cell apoptosis. AID 435005. hit rate 0.8% among 300,000. protection from apoptosis, % (test concentration not listed). INS-1E cytokine-induced death, ATP luminescence, 48 h; percent of positive-control rescue, neutral wells zero;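 active means Every replicate reaches about 75%, or at least half do and their mean reaches it too, limit read from the data; inconclusive means At least half of replicates reach the limit but their mean does not; inactive means Under half of replicates reach the limit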;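 further: 0% = cytokine-treated negative control wells and 100% = positive control rescue; higher means more ATP so stronger rescue from cytokine killing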
# Calb FLC: affects C. albicans growth with fluconazole; hit rate 0.57% among 300,000; growth inhibition, % (no concentration beside the values); C. albicans CaCi-2 (fluconazole-resistant clinical isolate) + fluconazole, Alamar Blue growth, 48 h;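 active means growth inhibition above about 58% in most replicates, limit read from the data, passing the limit was not always enough; inconclusive means exactly half the replicates above a set limit; inactive means most replicates below a set limit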;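 further: all wells also contain fluconazole at 8 µg/ml as a sub-toxic cotreatment; 0% = median of DMSO wells and 100% = median of geldanamycin control wells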
# NALP3 yeast inh: blocks the NALP3 inflammasome reconstituted in yeast; AID 2825; inhibition, % at 10 µM; Yeast reconstituted NLRP3/ASC/caspase-1, beta-gal luminescence, 24 h; hit rate 0.39% among 330,000;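 active means inhibition of 50% or more; inactive means inhibition below 50%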;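 further: plate controls were induced DMSO wells for no effect and uninduced yeast grown without galactose for full effect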
# Mdm2 MdmX PPI: human Mdm2/MdmX binding inhibition | AID 485346 | hit rate 3% among 330,000 | inhibition, % at 8 µM | SaOS-2 split-luciferase Mdm2/MdmX complementation, luminescence | O15151+Q00987;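 active means inhibition of at least 50% at 8 µM in the primary screen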
# CSC inhib: cancer stem cell inhibition; cancer stem cell-like cells viability, luminescence; inhibition, % at 7.5 µM; hit rate 1.1% among 300,000; in the data active means inhibition above about 75%; inconclusive means no clear call, values can overlap the other calls; tested in HMLE shEcad cells
# T cruzi repl: T. cruzi replication inhibition; T. cruzi beta-gal in NIH3T3, luminescence, 90 h; inhibition, % (test concentration not listed); hit rate 1.4% among 300,000; AID 1885;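 active means mean inhibition across valid replicates above about 55%, limit read from the data; inconclusive means mean below that limit but half or more replicates reach it; inactive means mean below it, under half of replicates reach it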;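 further: signal also drops with host cell toxicity which is not excluded here; 0% = plate median of DMSO wells and 100% = zero luminescence signal; higher percent means less beta-gal luminescence so fewer parasites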
#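 System: Mouse NIH/3T3 fibroblasts infected with β-gal-expressing T. cruzi Tulahuen C4 | Quantity: NIH/3T3 cells, 5,000 per well | Reagent: 5000 reporter trypomastigotes per well | Dosing: Compound pinned at 50 nL/well, DMSO | Schedule: 3 h host attachment, then at least 90 h co-culture | Detection: GalScreen luminescence, 60 min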
# NALP3 yeast conf: NALP3 inhibition confirmation in yeast; shares compounds with NALP3 yeast inh; inhibition, % at 10 µM; yeast expressing human NALP3, luminescence; hit rate 81% among 1,300; in the data active means inhibition above about 48%
# Casp1 ASC ctr: active in yeast caspase-1-ASC counter-screen for NALP3 inhibitors | hit rate 66% among 1,000 | inhibition, % at 10 µM | AID 488784 | yeast expressing Caspase-1-ASC, luminescence counter screen | shares compounds with NALP3 yeast inh
# NALP3 yeast rt: retest-confirmed inhibitor of NALP3 in yeast; hit rate 53% among 1,000; shares compounds with NALP3 yeast inh; yeast expressing human NALP3, luminescence read-out; inhibition, % at 10 µM
# Mdm2-MdmX conf: human Mdm2/MdmX binding inhibition, confirmed | inhibition, % at 8 µM | luminescent assay | shares compounds with Mdm2 MdmX PPI | hit rate 55% among 10,000; in the data active means inhibition above about 40%
# FLuc counter: full-length luciferase inhibition in Mdm2/MdmX counter-screen. hit rate 77% among 6,200. AID 504607. inhibition, % at 8 µM. SaOS-2 full-length luciferase counterscreen, luminescence. shares compounds with Mdm2 MdmX PPI;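 active means mean inhibition at 8 µM reaching about 37%, which flags the compound as non-specific, limit read from the data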;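 further: p53-null SaOS-2 cells with luciferase driven by a doxycycline-inducible promoter; compound on cells about two nights before reading with doxycycline added after day one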
# Starred values were filed as active, the others as inactive; ? = inconclusive; · = no result given. Rows were chosen to be rich in hits. Some 5.3% of all compounds tested hit in one or more screens of this group. Unless noted, no stated cut-off is given here; in the data, active means inhibition above about 50%; inactive means the rest.
SMILES,Beta apoptosis,Calb FLC,NALP3 yeast inh,Mdm2 MdmX PPI,CSC inhib,T cruzi repl,NALP3 yeast conf,Casp1 ASC ctr,NALP3 yeast rt,others
CCc1noc(C)c1C(=O)Nc1nc2c(C)cccc2s1,·,6,59*,-3,-5,5,74*,69*,55*,
CC(Oc1cccc(Cl)c1)C(=O)Nc1nc(-c2ccccn2)cs1 (stereo not given),·,0,50*,68*,71,60*,64*,74*,61*,Mdm2-MdmX conf=77*;FLuc counter=44*
Cc1cc(N/N=C/c2cccc(Cl)c2)nc(NCc2ccccc2)n1,13,-5,17,30,56,47,·,·,·,
Oc1ccc(Oc2ccc(Oc3ccc(O)cc3)cc2)cc1,5,3,79*,35,57,-70,83*,93*,85*,
Cc1cccnc1Nc1nc(-c2ccccn2)cs1,101*,-5,74*,74*,101*,40,84*,97*,92*,Mdm2-MdmX conf=36
C=CCc1cccc(/C=N/NC(=O)CCCNc2ccc(C)cc2)c1O,-2,-2,·,·,49,-14,·,·,·,
Cc1ccc2sc(N(CCCN(C)C)C(=O)c3nc4ccccc4s3)nc2c1C,-8,-7,6,22,-5,50,·,·,·,
COc1cc(CNCCc2ccccc2)cc(Br)c1OCC(=O)Nc1ccccc1C,7,-5,54*,74*,·,50,44,36,45,Mdm2-MdmX conf=38;FLuc counter=72*
CC(=O)c1ccc(N2C(=NC(=O)CCC3CCCC3)SC3CS(=O)(=O)CC32)cc1 (stereo not given),-5,-12,-2,-12,-2,8,·,·,·,
CC(=O)Oc1c(I)cc(I)cc1C(=O)Nc1ccc(Cl)cc1,106*,8,60*,90*,108*,-13,77*,47,58*,Mdm2-MdmX conf=53*;FLuc counter=19
CC(C)CCNC(=O)CN(C(=O)CCC(=O)Nc1ccccn1)c1ccc2c(c1)OCCO2,-2,-19,0,11,-6,-9,·,·,·,
Cc1ccc(C)c(-n2nnnc2Sc2nnnn2-c2ccccc2)c1,·,7,58*,100*,68,-6,74*,73*,62*,Mdm2-MdmX conf=79*;FLuc counter=52*
CC1CCN(c2ccc(-c3cccs3)nn2)CC1,28,1,52*,55*,32,-5,79*,·,·,Mdm2-MdmX conf=64*;FLuc counter=40*
N#Cc1c(-c2cccnc2)cc(-c2ccccc2)nc1N,0,5,-5,17,-8,-12,·,·,·,
O=C(NCCCN1CCCC1=O)C1CCN(S(=O)(=O)c2ccc(F)cc2)CC1,-4,·,1,3,·,·,·,·,·,
COC(=O)COc1ccc(S(=O)(=O)Nc2ccc(C(N)=O)cc2)cc1C,-4,8,-22,-3,-5,2,·,·,·,
C/C(Cn1cnc([N+](=O)[O-])n1)=N\NC(=O)c1ccccc1,-3,4,-2,15,-19,40,·,·,·,
CC(C)C1NC2(C(=O)c3ccccc3C2=O)C2C(=O)N(c3ccc(F)cc3)C(=O)C12 (stereo not given),-4,-2,-2,3,-11,4,·,·,·,
O=C1/C(=C/c2ccc(N3CCOCC3)o2)SC(=Nc2ccccc2)N1CCc1c[nH]c2ccccc12,101*,1,68*,100*,85*,71*,77*,·,·,Mdm2-MdmX conf=98*;FLuc counter=4
CCN1C(=O)/C(=C/C=C2/SCCN2C)SC1=S,15,-2,50,-64,7,25,33,·,·,
CCCn1c(CC)nc([N+](=O)[O-])c1S(=O)(=O)c1ccccc1,-30,-40,-16,30,26,-3,·,·,·,
O=C(Nc1ccc2nc3n(c(=O)c2c1)CCCCC3)c1cc([N+](=O)[O-])ccc1F,16,-11,63*,98*,?,-45,80*,69*,56*,Mdm2-MdmX conf=79*;FLuc counter=22
CC(C)(CO)NCc1ccccc1OCC(=O)Nc1ccccc1,-4,-5,24,4,-5,5,·,·,·,
COc1cccc(/C=C2/C(=O)NN(c3ccc(F)cc3)C2=O)c1,-2,-10,0,15,0,-2,·,·,·,
CCN(C[C@H]1N[C@@](C)(C(=O)OC)[C@H]2C(=O)N(Cc3ccccc3)C(=O)[C@@H]12)S(=O)(=O)c1ccc(C(C)(C)C)cc1,-1,·,8,37,·,·,·,·,·,
SMILES,Beta apoptosis,Calb FLC,NALP3 yeast inh,Mdm2 MdmX PPI,CSC inhib,T cruzi repl,NALP3 yeast conf,Casp1 ASC ctr,NALP3 yeast rt,others
Clc1cncc(Cl)c1N/N=C/c1ccncc1,-25,4,65*,65*,10,3,30,·,·,Mdm2-MdmX conf=63*;FLuc counter=28
COc1ccc(C(=O)COC(=O)c2ccccc2NS(=O)(=O)c2ccc(O)c([N+](=O)[O-])c2)cc1,4,29,-1,-12,-10,-10,·,·,·,
CCS(=O)(=O)c1ccc2oc(Nc3ccc(OC)cc3)nc2c1,0,0,-116,-8,-15,12,-16,·,·,
CCC(=O)c1ccc(OCC(=O)Nc2ccccc2N2CCOCC2)cc1,9,·,18,3,·,·,·,·,·,
COc1ccc(Nc2ccc(OC)cc2)cc1,68,-5,37,22,-8,20,·,·,·,
CCc1ccc(OCC(=O)c2c(O)c3ccccc3oc2=O)cc1,-1,1,11,12,-8,-9,·,·,·,
CCN(CC)c1ccc2nc3ccc(N)cc3[n+](-c3ccccc3)c2c1,·,·,51*,92*,·,·,51*,39,52*,Mdm2-MdmX conf=93*;FLuc counter=24
COc1ccc(C(=O)On2c(-c3ccc(Br)cc3)nc3ccccc3c2=O)cc1,0,104*,62*,54*,40,-18,86*,57*,68*,Mdm2-MdmX conf=31
Cc1c(N=N/C(C(=O)Nc2ccccc2)=C(/O)c2ccccc2)c(=O)n(-c2ccccc2)n1C,·,34,31,14,52,2,·,·,·,
N#C/C(=N\Nc1ccc(Cl)cc1)C(N)=S,33,4,75*,64*,37,-1,90*,·,·,Mdm2-MdmX conf=64*;FLuc counter=44*
COc1ccc(-c2nnc3ccc(SCC(=O)Nc4nc5ccc(C)cc5s4)nn23)cc1OC,·,-3,-17,25,·,17,·,·,·,
COc1ccc(OC)c(Nc2cc(-c3ccccc3)nc(N)n2)c1,15,-8,50,69*,53,-8,41,49,43,Mdm2-MdmX conf=71*;FLuc counter=72*
Cc1ccc(NC(=O)C2CCN(S(=O)(=O)c3ccc4c(c3)C(C)(C)C(=O)N4C)CC2)c(C)c1,12,12,3,9,2,-7,·,·,·,
N/C(Cc1ccc(Cl)cc1)=N\OC(=O)c1cccc2ccccc12,20,?,57*,99*,5,65*,45*,55*,51*,Mdm2-MdmX conf=76*;FLuc counter=39*
CCc1ccn2cc(-c3cc(-c4ccccc4)no3)nc2c1,13,-2,81*,66*,29,-19,81*,42,44,Mdm2-MdmX conf=67*;FLuc counter=95*
Cc1cc(C)n(CC(=O)N/N=C/c2cc([N+](=O)[O-])ccc2O)n1,-1,53,19,0,-3,0,·,·,·,

# Source: PubChem
